ALR H2O2 inh: inhibitors of human ALR sulfhydryl oxidase, primary screen, biochemical, H2O2 detection, HRP-luminol luminescence, single point; FAD-linked sulfhydryl oxidase ALR (Homo sapiens), P55789; purified ALR, DTT oxidation; inhibition, % (test concentration not listed); 3.8% of 290,000 active; AID 485317, 2010;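 active = mean replicate inhibition above about 79%, with every replicate also reaching it, limit read from the data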
Target sequence (P55789 whole entry, looked up): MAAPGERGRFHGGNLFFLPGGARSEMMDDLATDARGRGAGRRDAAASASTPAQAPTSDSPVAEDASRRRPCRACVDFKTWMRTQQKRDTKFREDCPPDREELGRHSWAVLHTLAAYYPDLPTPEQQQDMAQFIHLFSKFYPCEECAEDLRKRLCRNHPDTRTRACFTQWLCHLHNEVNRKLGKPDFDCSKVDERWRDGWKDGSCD
UCH37 DUB inh: inhibitors of human UCH37 deubiquitinase, primary screen, biochemical, Ub-AMC cleavage, fluorescence | 0.33% of 330,000 active | inhibition, % (no concentration beside the values) | purified proteasome/UCH37 | Ubiquitin carboxyl-terminal hydrolase isozyme L5 (Homo sapiens), Q9Y5K5 | AID 588478, 2011;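 active = mean inhibition over replicate wells above about 20%, limit read from the data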;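 note: 0% = compound-free wells with enzyme and 100% = wells lacking proteasome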
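Reagent: Ub-AMC substrate; assay system: Proteasome-associated human UCH37 deubiquitinase; controls: no-proteasome and no-compound wells; read-out: % inhibition of Ub-AMC cleavage fluorescence; timing: 30 min preincubation with enzyme, 25 min cleavage at room temperature; signal: AMC fluorescence from Ub-AMC cleavage, excitation 355 nm, emission 460 nm; buffer or medium: Tris-HCl pH 7.4 plus ovalbumin, ATP-MgCl2, DTT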
NALP1 yeast inh: NALP1 inflammasome inhibitors in reconstituted yeast, colorimetric, S. cerevisiae, triplicate retest; AID 2071, 2009; S. cerevisiae NALP1/ASC/caspase-1 growth, X-gal OD620, 72 h; 0.61% of 280,000 active; inhibition, % at 10 µM; in the data active = inhibition mostly above about 24%, no sharp cut-off; inactive = mostly below about 32%
ATG4B inh: ATG4B protease inhibitors, primary screen, biochemical, fluorescence, uHTS; AID 504462, 2011; inhibition, % at 8.33 µM; ATG4B cleavage of LC3-PLA2, NBD-HPC fluorescence, 1 h; 0.51% of 340,000 active; Cysteine protease ATG4B (Homo sapiens), Q9Y4P1; in the data active = inhibition above about 40%
Target sequence (Q9Y4P1 whole entry, looked up): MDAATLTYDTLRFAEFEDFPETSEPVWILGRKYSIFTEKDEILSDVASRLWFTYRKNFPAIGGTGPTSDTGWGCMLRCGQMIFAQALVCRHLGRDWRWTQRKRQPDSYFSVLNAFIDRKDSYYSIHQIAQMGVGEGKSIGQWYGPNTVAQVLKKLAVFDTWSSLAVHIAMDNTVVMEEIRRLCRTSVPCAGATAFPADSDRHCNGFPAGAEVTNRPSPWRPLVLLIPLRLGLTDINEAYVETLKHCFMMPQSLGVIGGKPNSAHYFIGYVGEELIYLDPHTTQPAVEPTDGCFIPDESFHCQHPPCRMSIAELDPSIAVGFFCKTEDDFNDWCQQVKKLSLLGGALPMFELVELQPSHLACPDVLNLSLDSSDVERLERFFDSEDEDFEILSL
NLRP3 yeast inh: NALP3 inflammasome inhibitors in reconstituted yeast, primary screen, luminescence, uHTS. Yeast reconstituted NLRP3/ASC/caspase-1, beta-gal luminescence, 24 h. inhibition, % at 10 µM. 0.39% of 330,000 active;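 active = inhibition of 50% or more; inactive = inhibition below 50%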;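 note: plate controls were induced DMSO wells for no effect and uninduced yeast grown without galactose for full effect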
Calb FLC: C. albicans growth inhibition with fluconazole, primary screen, CaCi-2 strain, Alamar Blue fluorescence; C. albicans CaCi-2 (fluconazole-resistant clinical isolate) + fluconazole, 48 h; growth inhibition, % (test concentration not listed); 0.57% of 300,000 active; AID 1979, 2009;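 active = growth inhibition above about 58% in most replicates, limit read from the data, passing the limit was not always enough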;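 note: all wells also contain fluconazole at 8 µg/ml as a sub-toxic cotreatment; 0% = median of DMSO wells and 100% = median of geldanamycin control wells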
* hit, by the source's call; u = inconclusive; x = no result shown. An excerpt weighted towards active compounds, which were near 4.8% of everything screened.

SMILES | ALR H2O2 inh | UCH37 DUB inh | NALP1 yeast inh | ATG4B inh | NLRP3 yeast inh | Calb FLC
CCN1CCN(CC(=O)N2N=C(c3ccc(OC)cc3)CC2c2ccc(OC)cc2)C(=O)C1=O (centres undefined) | 6 | 2 | 20* | -6 | -4 | -6
COc1ccc(C=NNC(=O)c2c(Br)cnn2C)c2ccccc12 | x | 0 | x | x | x | x
COc1ccccc1-n1c(C)cc(SC)c(C(C)=O)c1=S | x | 5 | 31 | 2 | 14 | 86*
Cc1ccc2occ(C=NNC(=O)c3ccc(O)cc3)c(=O)c2c1 | x | -22 | x | x | x | x
COc1cccc(C(Nc2ccccn2)c2oc(CO)cc(=O)c2O)c1 (centres undefined) | x | 1 | 12 | 2 | 10 | -28
c1ccc(NNC2=NCCCCC2)cc1 | 99* | x | -2 | -2 | 14 | -16
Cc1[nH]c2ccccc2c1C(C[N+](=O)[O-])c1cccc(O)c1 (centres undefined) | 98* | 3 | -13 | -8 | 3 | 1
Cc1c(/C=N\NC(=O)c2ccc(F)cc2)cnn1C | 99* | x | 24 | -4 | 5 | 11
Cc1ccc(/C=N/NC(=O)CSc2nc3ccccc3n2C)s1 | 89* | x | -2 | -11 | -3 | 13
Fc1ccc(-c2csc(NC3=NCCC3)n2)cc1 | 97* | 2 | 14 | -4 | 7 | 0
O=C(COC(=O)c1ccc2[nH]c3c(c2c1)CCCC3)Nc1ccccc1Cl | 1 | -5 | 11 | 3 | -1 | 2
CC(=O)Nc1ccc(/C=C/C(=O)c2ccc3c(c2)OCCO3)cc1 | 7 | 0 | 4 | -4 | 26 | -17
CC(=NNC(=O)C(=O)Nc1ccc(C)cc1)c1ccncc1 | x | 3 | x | x | x | x
COc1cc(C=NNC(=O)c2ccncc2)ccc1OCC(=O)Nc1ccccc1 | x | 6 | x | x | x | x
CCOC(=O)c1[nH]c2ccccc2c1NC(C)=O | -7 | 4 | -51 | -3 | 11 | 18
CCOc1ccc(-c2c(C(=O)NN=Cc3ccco3)nnn2-c2nonc2N)cc1 | x | 3 | x | x | x | x
CCCOc1ccc(C=NNC(=O)C2CC2)c(OCCC)c1 | x | 7 | x | x | x | x
O=c1nc2sc(=Cc3ccco3)c(=O)n2nc1Cc1ccccc1 | x | 5 | x | x | x | x
O=C(O)[C@H](Cc1ccccc1)NC(=O)N1CCN(c2ccc(F)cc2)CC1 | 98* | 1 | x | -3 | 16 | -1
CCOc1cccc(NC(=O)CSc2sc3c(O)cc(=O)[nH]c3c2C#N)c1 | 99* | 8 | 9 | -6 | 24 | 3
CC(C)(Cl)C1Cc2cc3ccc(=O)oc3cc2O1 (centres undefined) | -1 | -229 | 24* | -6 | 9 | 2
COC(=O)c1ccc(NC(=O)CSC2=NCCN2)cc1 | 99* | 12 | 19 | 1 | 7 | 14
COc1ccc(NC(=O)c2nc3nc(C)cc(C(F)F)n3n2)cc1OC | x | 4 | 30 | -10 | -1 | 0
Cc1nc2ccc(C(=O)Nc3ccc(N(C)C)cc3)cc2s1 | 99* | 6 | x | -12 | 25 | 1
CCOc1cccc(/C=C2\NC(=S)N(c3ccccc3)C2=O)c1O | u | x | 9 | 1 | 7 | -3
SMILES | ALR H2O2 inh | UCH37 DUB inh | NALP1 yeast inh | ATG4B inh | NLRP3 yeast inh | Calb FLC
CCOC(=O)c1c(N2C(=O)Nc3ccccc3N2O)sc2c1CCCCC2 | 95* | 1 | -3 | 7 | 7 | 24
O=C(NN=C1CCCc2ccccc21)c1ccc([N+](=O)[O-])cc1 | x | 5 | x | x | x | x
CCOc1ccc(-n2c(-c3ccc(OC)cc3)c[n+]3c2CCCCC3)cc1 | -1 | 1 | x | 0 | 7 | 110*
O=C(CNC(=O)c1cccs1)OCC(=O)c1ccccc1 | -4 | -1 | 17 | 16 | 5 | -10
O=C(CCc1ccccc1)NCC(c1ccco1)N1CCc2ccccc21 (centres undefined) | 98* | 2 | x | 4 | 18 | -5
O=C(O)c1ccc(N/N=C/C(Br)=C/c2ccccc2)cc1 | 98* | x | -3 | 1 | 3 | 2
Cc1ccc(N2CCN(CCCN3C(=O)C4CCCN4C3=O)CC2)cc1 (centres undefined) | 98* | 6 | 15 | 1 | 12 | 19
CS/C(=C\[N+](=O)[O-])Nc1ccc(F)cc1 | 20 | 4 | 24 | 15 | 8 | -3
CC(=NOC(=O)NC1CCCCC1)c1sc(-c2ccccc2)nc1C | x | 0 | x | x | x | x
Cc1ccc(Oc2ccccc2C=NO)cc1 | x | 2 | x | x | x | x
N#C/C(=C\c1cccc(Cl)c1)C(=O)c1ccccc1 | 96* | x | 7 | -2 | -3 | 0
COc1cc(OC)c2cc(C(=O)N/N=C/c3ccccc3O)[nH]c2c1 | -11 | x | -6 | 4 | 20 | 81*
CCCCOC(=O)NN=C/C=C/c1ccccc1 | x | 3 | x | x | x | x
Cc1ccc(CCNC(=O)C2CCC(=O)N2Cc2ccc(F)cc2)cc1 (centres undefined) | -5 | 1 | -46 | -6 | -7 | 0
COc1ccc(CNC(=O)C2CCN(S(=O)(=O)c3ccc4nc5c(c(C(=O)O)c4c3)CC(C)CC5)CC2)cc1 (centres undefined) | 0 | 4 | 2 | 3 | 7 | 2
CC1CN(c2nc(-c3ccc(Br)cc3)nnc2-c2ccccc2)CC(C)N1 (centres undefined) | 97* | 8 | 3 | 4 | 1 | 1
CC(C)(C)OC(=O)CNC(=O)c1[nH]cnc1C(=O)NCC(=O)OCc1ccccc1 | x | 31* | -8 | -9 | 9 | 3
Cc1sc2ncnc(OCC(=O)N3CC(=O)Nc4ccccc43)c2c1C | 1 | 1 | -2 | -3 | 10 | 39
CN(C)CCCN1c2ccccc2Sc2ccccc21 | 98* | 1 | 24 | 3 | 22 | x
CCN(CC)c1ccc(CN2CCC(C(=O)NCc3ccc(C)cc3)CC2)cc1 | 82* | 4 | 1 | -2 | 30 | -38
CC(C)(C)C1CCC(OC(=O)C[N+]2(C)CCCC2)CC1 (centres undefined) | 0 | 2 | -8 | -2 | 3 | -23
Cc1ccc(C=NNC(=O)c2cc(C3CC3)nc3ccccc23)o1 | x | 5 | x | x | x | x
COc1ccccc1N1CCN(CCN(C(=O)C2CCCCC2)c2ccccn2)CC1 | 97* | 1 | x | -7 | 5 | -21
O=C(COC(=O)c1ccc(Br)o1)Nc1ncc([N+](=O)[O-])s1 | 97* | 4 | x | 11 | 15 | x
CC(C)c1ccc(NC2CCCN(C(=O)c3cscn3)C2)cc1 (centres undefined) | 99* | 2 | 10 | 7 | 4 | -6
CC=NNC(=O)CCNC(=O)c1ccccc1 | x | 7 | x | x | x | x
Cc1ccc(SCC(=O)Nc2ccc(S(=O)(=O)Nc3ncccn3)cc2)cc1 | 90* | 2 | -4 | -10 | 23 | 1
